GSK3B inh: inhibitors of human GSK3beta kinase. 300,000 compounds, 0.038% hits. activity score (negative = inhibition), % at 10 µM. GST-GSK3beta kinase, ADP-Glo luminescence, 60 min; hits give low values. P49841;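 active = more than half of replicate wells score below -50%, meaning over 50% inhibition versus plate controls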;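 also: 0% = median DMSO wells and -100% = median GW8510 positive control wells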
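Test system: GST-fused GSK3beta enzyme, cell-free | Quantity: 1.6 ng GST-GSK3beta enzyme per well | Reagent: 25 µM ATP with peptide substrate | Schedule: 60 min enzyme reaction, room temperature | Signal: Luminescent ADP-Glo measurement of ADP formed | Read-out basis: Score relative to plate controls | Control set: DMSO and 20 µM GW8510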
LANA-H2B inh: blocks KSHV LANA binding to histone H2A/H2B; inhibition, % (test concentration not listed); cell-free LANA-H2A/H2B peptide, fluorescence polarization; AID 2629; Q9QR71; 320,000 compounds, 0.6% hits; in the data active = inhibition mostly above about 10%, no sharp cut-off; inactive = mostly below about 6.7%
GSK3A inh: blocks human GSK-3 alpha kinase. P49840. ADP-Glo luminescence, 60 min. inhibition, % at 10 µM. 320,000 compounds, 0.1% hits. AID 2650;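 active = more than half of replicates show inhibition above 20%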;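 also: GST-tagged GSK-3 alpha with peptide substrate and 25 µM ATP; 0% = DMSO neutral wells and 100% = GW8510 positive control wells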
Hep lipid drop: modulators of hepatic lipid droplet formation; inhibition, % at 6.5 µM; AID 1656; 240,000 compounds, 0.4% hits; AML12 mouse hepatocytes, oleate lipid droplets, BODIPY imaging;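 active = lipid droplet intensity inhibited by at least 50%, with more than 500 cells counted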
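System: AML12 hepatocytes (mouse). Probe or stimulus: oleic acid at 100 µM to induce lipid droplet formation. Times: overnight treatment with compound plus oleate. Detection: Image-based BODIPY and DAPI two-channel analysis. Evaluation: percent inhibition of filter-corrected integrated lipid droplet intensity per well.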
STK33 inh: blocks human STK33 kinase activity; inhibition, % at 10 µM; AID 2661; purified STK33, MBP phosphorylation, ADP-Glo luminescence; 320,000 compounds, 0.073% hits; Q9BYT3;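 active = inhibition at or above 25%, using the most active replicate where run in duplicate; inactive = inhibition below 25%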
Target sequence (Q9BYT3 whole entry, looked up): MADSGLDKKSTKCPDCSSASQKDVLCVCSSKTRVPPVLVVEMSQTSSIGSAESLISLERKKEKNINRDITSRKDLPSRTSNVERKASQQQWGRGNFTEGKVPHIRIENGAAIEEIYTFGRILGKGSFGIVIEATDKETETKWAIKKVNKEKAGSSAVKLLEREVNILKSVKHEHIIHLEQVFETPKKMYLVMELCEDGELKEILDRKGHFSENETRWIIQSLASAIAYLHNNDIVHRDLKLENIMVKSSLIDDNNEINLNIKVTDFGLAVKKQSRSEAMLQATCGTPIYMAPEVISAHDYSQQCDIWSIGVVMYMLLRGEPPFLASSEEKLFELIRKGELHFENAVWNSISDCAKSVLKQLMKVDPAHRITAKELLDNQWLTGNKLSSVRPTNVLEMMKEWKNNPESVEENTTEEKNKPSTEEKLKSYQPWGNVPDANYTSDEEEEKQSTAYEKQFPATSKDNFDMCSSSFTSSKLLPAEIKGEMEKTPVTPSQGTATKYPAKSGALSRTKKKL
TAG inh: triacylglycerol accumulation inhibition. H9c2 cells, Nile Red lipid (TAG) fluorescence; cells loaded with 200 µM oleic acid. 230,000 compounds, 0.66% hits. inhibition, % at 12.5 µM. AID 651582;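 active = pattern-corrected inhibition of lipid staining of at least 50% with the nuclear-stain viability signal not falling by more than 50%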;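 also: 0% = DMSO wells and 100% = triacsin C control wells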
Lipid drop inh: confirmation of inhibitors of hepatic lipid droplet formation | shares compounds with Hep lipid drop | AML12 mouse hepatocytes, BODIPY lipid droplet imaging; droplets induced with 100 µM oleic acid | inhibition, % at 5.2 µM | 870 compounds, 65% hits | AID 463183;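 active = inhibition of lipid droplet metric at least 50%, with more than 300 cells in each of four replicates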;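 also: plate controls were DMSO with oleic acid for no effect and 5 µM Triacsin-C for full effect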
AML12 cytotox: counter-screen for cytotoxicity in AML12 mouse hepatocytes | AID 463200 | 870 compounds, 3% hits | shares compounds with Hep lipid drop | z-score at 5 µM | DAPI nuclear morphology cytotoxicity imaging; hits give high values; cells fed 100 µM oleate overnight; in the data active = z-score above about 6.3;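 also: compound exposure lasted overnight at 37 °C before fixation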
AML12 tox ATP: confirmation of cytotoxicity in AML12 mouse hepatocytes. shares compounds with Hep lipid drop. AML12 mouse hepatocyte viability, ATP luminescence; cells loaded with 100 µM oleic acid. cytotoxicity, % at 50 µM. 530 tested, under 10 active;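 active = cytotoxicity above 50% in each of four replicates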;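 also: compound exposure lasted overnight at 37 °C before the ATP read; 0% = DMSO-treated cells and 100% = wells with no cells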
* hit, by the source's call; . = no result shown. Hits are enriched below; roughly 1.3% of the tested compounds scored in any of these assays.

SMILES | GSK3B inh | LANA-H2B inh | GSK3A inh | Hep lipid drop | STK33 inh | TAG inh | Lipid drop inh | AML12 cytotox | AML12 tox ATP
CCOC(=O)C1CCN(C(=O)C2(NC(=O)Nc3ccc(F)cc3F)CCCCC2)CC1 | . | 0 | -2 | 69* | -1 | . | 97* | -0.0011 | 12
NC(=O)N/N=C/c1ccc(-c2ccc([N+](=O)[O-])cc2)o1 | -2 | 4 | -3 | 55* | 1 | 3 | -4 | 0.24 | .
O=C(Cc1cccc2ccccc12)Nc1nc(-c2cccc([N+](=O)[O-])c2)cs1 | 1 | 4 | -3 | 68* | -1 | . | 100* | -1 | 31
CCc1ccccc1Nc1nc(N)nc(CSc2nnc3ccccn23)n1 | 0 | 1 | 0 | 2 | -2 | 6 | . | . | .
O=C(NCCc1ccccc1)c1oc2ccccc2c1COc1ccccc1 | 2 | -241 | 5 | 64* | 3 | . | 87* | -0.082 | -9
Cc1cccc(C)c1NC(=O)CN(C)C(=O)CSC(=S)N1CCCC1 | 0 | -1 | 0 | . | 0 | 22 | . | . | .
c1ccc2c(CNc3ccc(CNc4ncn[nH]4)cc3)cccc2c1 | 2 | 2 | 1 | -4 | 1 | . | . | . | .
CCO[C@@H]1OC(C(=O)N2CCN(Cc3ccccc3)CC2)=C[C@H](c2ccc(Br)cc2)[C@H]1CCCO | 2 | 7 | -1 | 7 | -1 | 15 | . | . | .
c1ccc(NCc2ccncc2)cc1 | 0 | -2 | 2 | 55* | -2 | . | 4 | 0.77 | .
Cc1ccc(-n2nc3c(=O)n(CC(=O)NC4CCCCC4)nc(C)c3c2C)cc1 | 1 | 3 | -2 | 57* | -1 | . | 88* | -0.23 | 17
COc1ccccc1NC(=O)c1ccc(NC(=O)COC(=O)C2CCCO2)cc1 (centres undefined) | . | . | . | 28 | . | 15 | . | . | .
Cc1cccc(NC2=C(NCCO)C(=O)c3ccccc3C2=O)c1 | -4 | 2 | 10 | 89* | 6 | . | 97* | 0.31 | 22
O=c1[nH]c(CSc2nnc(-c3ccccc3)n2-c2ccccc2)nc2ccccc12 | 1 | 3 | -3 | 62* | 0 | 13 | 11 | -0.27 | .
O=C(NCc1ccccc1)C(c1ccccc1F)N(C(=O)c1csnn1)C1CCCC1 (centres undefined) | 0 | 5 | -1 | 71* | -2 | . | 92* | -0.75 | 12
COc1ccc(/C=C/c2c(-c3cccc(C)c3)oc3ccc(N4CCOCC4)cc23)cc1 | -2 | -1 | 1 | . | 0 | 27 | . | . | .
CCOc1ccc(CCNC(=O)C2CC(=O)N(Cc3ccc(OC)cc3)C2)cc1OCC (centres undefined) | -2 | 0 | -1 | 57* | 0 | . | 93* | -0.16 | 16
CCc1ccccc1NC(=O)c1cccc(NC(=O)/C=C/c2ccco2)c1 | 2 | -2 | -1 | 53* | 0 | . | 51 | 4.3 | .
CCOc1ccc(C(=O)COC(=O)C2CCN(c3ccc(C(F)(F)F)cn3)CC2)cc1 | -1 | -5 | 0 | . | -2 | -17 | . | . | .
Cc1ccc(-n2c(SCc3nc4ccccc4c(=O)[nH]3)nnc2-c2ccccc2O)cc1 | -1 | -2 | -1 | -8 | 14 | . | . | . | .
COc1cccc(C(C(=O)NC2CCCC2)N(CCC(C)C)C(=O)CCC(=O)Nc2cc(C)on2)c1 (centres undefined) | 1 | -1 | 0 | 23 | -1 | . | . | . | .
Cc1ccc2c(c1)c1nc3ccccc3nc1n2C | 0 | 7 | 0 | -1 | 2 | . | . | . | .
Cc1ccc2nc(Nc3ccc(F)cc3)c3nncn3c2c1 | -1 | -1 | 0 | 59* | -1 | . | 58 | -0.34 | 17
O=C(CSc1cccc2cccnc12)N1CCCC1 | 0 | 2 | 6 | 3 | 7 | 98 | . | . | .
O=C(COC(=O)/C=C/c1cccs1)Nc1ccc(Cl)cc1F | . | -3 | -4 | . | -2 | -13 | . | . | .
CCc1cc(=O)oc2cc(C)cc(OCC(=O)NCCc3c[nH]c4ccccc34)c12 | 0 | -4 | -4 | -21 | 0 | . | . | . | .
SMILES | GSK3B inh | LANA-H2B inh | GSK3A inh | Hep lipid drop | STK33 inh | TAG inh | Lipid drop inh | AML12 cytotox | AML12 tox ATP
Cc1cc(C)cc(N(CC(=O)O)S(=O)(=O)c2c(C)noc2C)c1 | -2 | 2 | 1 | 58* | -1 | . | 28 | -0.91 | .
S=C(Nc1ccc(Cl)cc1)Nc1cccc2cnccc12 | -2 | 4 | 5 | -28 | 6 | . | . | . | .
CN(CCc1ccccn1)Cc1ccc(Cl)cc1Cl | 0 | 0 | -1 | . | -3 | . | . | . | .
CCOc1ccc(CCNC(=O)CS(=O)Cc2nc(-c3ccccc3C)oc2C)cc1OCC (centres undefined) | -3 | 5 | 0 | 61* | -1 | . | 89* | -0.19 | 13
CCc1ccc(/C=C/c2c([N+](=O)[O-])c(=O)n(C)c(=O)n2C)cc1 | 8 | 2 | 8 | -22 | -1 | . | . | . | .
CCN(CC)S(=O)(=O)c1ccc(S(=O)(=O)N(CC(=O)Nc2ccccc2)Cc2ccco2)cc1 | 1 | -3 | -5 | 62* | -3 | . | 96* | -0.42 | 11
O=C1/C(=C\c2ccccc2)CN(C(=O)CCN2CCCCC2)C/C1=C/c1ccccc1 | . | . | . | . | . | 46 | . | . | .
CCOC(=O)c1c(NC(=O)CN2CCN(c3cccc(Cl)c3)CC2)sc(C)c1C | . | . | . | . | . | -3 | . | . | .
COc1ccc(C)cc1NC(=O)CCC(=O)Nc1ccc2nc(N3CCN(C)CC3)cc(C)c2c1 | 2 | 3 | -2 | 105* | 0 | . | 104* | 0.15 | -5
CCOc1ccc(CCNC(=O)COC(=O)c2ccc(OC)c(OC)c2OC)cc1OCC | -1 | 1 | -1 | 77* | -2 | 40 | 109* | -0.68 | 10
COc1ccc(C(=O)N2CCN(c3cccc(Cl)c3)CC2)cc1S(=O)(=O)NC1CC1 | . | . | . | . | . | 21 | . | . | .
COc1cccc(/C(C)=N/NC(=O)Cc2c(C)[nH][nH]c2=O)c1 | -1 | 3 | -2 | 63* | -2 | . | 26 | 0.32 | .
O=C(Cc1coc2ccc3ccccc3c12)NC1CCCc2ccccc21 (centres undefined) | 2 | . | . | 52* | . | . | 91* | 0.16 | 19
COc1ccc(/C=N/N=C2\SCC(=O)N2c2c(C)n(C)n(-c3ccccc3)c2=O)cc1OC | 2 | -2 | -4 | 62* | -1 | -4 | 32 | -0.53 | .
CC(C)(C)c1cc(Br)c(O)c(N=Nc2ccc(S(=O)(=O)N3CCOCC3)cc2)c1 | 1 | 1 | -1 | 56* | 0 | 85* | 102* | -0.35 | 18
Fc1ccc(-c2csc(NC3=NCCC3)n2)cc1 | . | -2 | 4 | -7 | 0 | 0 | . | . | .
O=[N+]([O-])c1cc(Cl)ccc1NCCNc1ncc(C(F)(F)F)cc1Cl | 4 | 0 | -3 | 52* | -1 | 9 | 44 | 0.6 | .
